Results: ChEMBL document CHEMBL1287651, “Synthesis and in vitro antibacterial activity of fluoroquinolone derivatives containing 3-(N'-alkoxycarbamimidoyl)-4-(alkoxyimino) pyrrolidines” (2010)
Values after ≈ are worked out from the molar mass of the structure shown.

Assays:
Assay type in all cases: functional
[1] = test system: Staphylococcus aureus; experiment: Antibacterial activity against Staphylococcus aureus ATCC […] after 18 to 24 hrs by twofold serial dilution method
Outline: (§1)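 MIC determined by the standard twofold serial dilution method on agar media, screening against Gram-positive and Gram-negative strains. Levofloxacin and gemifloxacin were run alongside as reference drugs.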

[2] = test system: Staphylococcus aureus; experiment: Antibacterial activity against methicillin-resistant Staphylococcus aureus 08-1 after 18 to 24 hrs by twofold serial dilution method
Outline: (§2)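 Standard twofold serial agar dilution method on agar media for MIC determination. Screened against representative Gram-positive and Gram-negative strains. Levofloxacin and GMFX served as control drugs.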

[3] = test system: Staphylococcus aureus; experiment: Antibacterial activity against methicillin-sensitive Staphylococcus aureus 08-2 after 18 to 24 hrs by twofold serial dilution method; outline: as §2
[4] = test system: Staphylococcus epidermidis; experiment: Antibacterial activity against methicillin-resistant Staphylococcus epidermidis 09-2 after 18 to 24 hrs by twofold serial dilution method; outline: as §2
[5] = test system: Staphylococcus epidermidis; experiment: Antibacterial activity against methicillin-resistant Staphylococcus epidermidis 09-3 after 18 to 24 hrs by twofold serial dilution method; outline: as §2
[6] = test system: Staphylococcus epidermidis; experiment: Antibacterial activity against methicillin-resistant Staphylococcus epidermidis 09-4 after 18 to 24 hrs by twofold serial dilution method; outline: as §2
[7] = test system: Staphylococcus epidermidis; experiment: Antibacterial activity against methicillin-sensitive Staphylococcus epidermidis 09-3 after 18 to 24 hrs by twofold serial dilution method; outline: as §2
[8] = test system: Staphylococcus epidermidis; experiment: Antibacterial activity against methicillin-sensitive Staphylococcus epidermidis 09-6 after 18 to 24 hrs by twofold serial dilution method; outline: as §2
[9] = test system: Streptococcus pneumoniae; experiment: Antibacterial activity against Streptococcus pneumoniae 08-2 after 18 to 24 hrs by twofold serial dilution method; outline: as §1
[10] = test system: Streptococcus pneumoniae; experiment: Antibacterial activity against Streptococcus pneumoniae 08-4 after 18 to 24 hrs by twofold serial dilution method; outline: as §1
[11] = test system: Enterococcus faecium; experiment: Antibacterial activity against Enterococcus faecium 08-2 after 18 to 24 hrs by twofold serial dilution method; outline: as §1
[12] = test system: Enterococcus faecium; experiment: Antibacterial activity against Enterococcus faecium 08-7 after 18 to 24 hrs by twofold serial dilution method; outline: as §1
[13] = test system: Enterococcus faecalis; experiment: Antibacterial activity against Enterococcus faecalis 08-10 after 18 to 24 hrs by twofold serial dilution method; outline: as §1
[14] = test system: Enterococcus faecalis; experiment: Antibacterial activity against Enterococcus faecalis 08-12 after 18 to 24 hrs by twofold serial dilution method; outline: as §1
[15] = test system: Escherichia coli; experiment: Antibacterial activity against Escherichia coli ATCC 25922 after 18 to 24 hrs by twofold serial dilution method; outline: as §1
[16] = test system: Escherichia coli; experiment: Antibacterial activity against Escherichia coli 08-21 after 18 to 24 hrs by twofold serial dilution method; outline: as §1
[17] = test system: Escherichia coli; experiment: Antibacterial activity against Escherichia coli 08-22 after 18 to 24 hrs by twofold serial dilution method; outline: as §1
[18] = test system: Klebsiella pneumoniae; experiment: Antibacterial activity against Klebsiella pneumoniae 09-21 after 18 to 24 hrs by twofold serial dilution method; outline: as §1
[19] = test system: Klebsiella pneumoniae; experiment: Antibacterial activity against Klebsiella pneumoniae 09-22 after 18 to 24 hrs by twofold serial dilution method; outline: as §1
[20] = test system: Klebsiella pneumoniae; experiment: Antibacterial activity against Klebsiella pneumoniae 09-23 after 18 to 24 hrs by twofold serial dilution method; outline: as §1
[21] = test system: Pseudomonas aeruginosa; experiment: Antibacterial activity against Pseudomonas aeruginosa ATCC 27853 after 18 to 24 hrs by twofold serial dilution method; outline: as §1
[22] = test system: Pseudomonas aeruginosa; experiment: Antibacterial activity against Pseudomonas aeruginosa 09-32 after 18 to 24 hrs by twofold serial dilution method; outline: as §1
[23] = test system: Pseudomonas aeruginosa; experiment: Antibacterial activity against Pseudomonas aeruginosa 09-33 after 18 to 24 hrs by twofold serial dilution method; outline: as §1
[24] = test system: Pseudomonas aeruginosa; experiment: Antibacterial activity against Pseudomonas aeruginosa 09-34 after 18 to 24 hrs by twofold serial dilution method; outline: as §1
[25] = test system: Pseudomonas aeruginosa; experiment: Antibacterial activity against Pseudomonas aeruginosa 09-35 after 18 to 24 hrs by twofold serial dilution method; outline: as §1

SMILES	MIC [1] [µg/mL]	MIC [2] [µg/mL]	MIC [3] [µg/mL]	MIC [4] [µg/mL]	MIC [5] [µg/mL]	MIC [6] [µg/mL]	MIC [7] [µg/mL]	MIC [8] [µg/mL]	MIC [9] [µg/mL]	MIC [10] [µg/mL]	MIC [11] [µg/mL]	MIC [12] [µg/mL]	MIC [13] [µg/mL]	MIC [14] [µg/mL]	MIC [15] [µg/mL]	MIC [16] [µg/mL]	MIC [17] [µg/mL]	MIC [18] [µg/mL]	MIC [19] [µg/mL]	MIC [20] [µg/mL]	other results
CO/N=C1\CN(c2nc3c(cc2F)c(=O)c(C(=O)O)cn3C2CC2)CC1/C(N)=N\OC (stereo not given)	0.25 (≈ 0.578 µM)	0.25 (≈ 0.578 µM)	1 (≈ 2.31 µM)	1 (≈ 2.31 µM)	0.25 (≈ 0.578 µM)	0.25 (≈ 0.578 µM)	0.25 (≈ 0.578 µM)	0.25 (≈ 0.578 µM)	> 128	1 (≈ 2.31 µM)	> 128	> 128	> 128	> 128	128 (≈ 296 µM)	> 128	> 128	> 128	1 (≈ 2.31 µM)	> 128	MIC [21]: 64 µg/mL (≈ 148 µM); MIC [22]: 128 µg/mL (≈ 296 µM); MIC [23]: > 128 µg/mL; MIC [24]: > 128 µg/mL; MIC [25]: 64 µg/mL (≈ 148 µM)
CO/N=C1\CN(c2c(F)cc3c(=O)c(C(=O)O)cn(CCF)c3c2F)CC1/C(N)=N\OC (stereo not given)	0.125 (≈ 0.274 µM)	0.125 (≈ 0.274 µM)	0.25 (≈ 0.549 µM)	2 (≈ 4.39 µM)	0.125 (≈ 0.274 µM)	0.125 (≈ 0.274 µM)	0.25 (≈ 0.549 µM)	0.25 (≈ 0.549 µM)	4 (≈ 8.78 µM)	2 (≈ 4.39 µM)	> 128	> 128	64 (≈ 141 µM)	> 128	128 (≈ 281 µM)	> 128	> 128	> 128	4 (≈ 8.78 µM)	> 128	MIC [21]: 32 µg/mL (≈ 70.3 µM); MIC [22]: 64 µg/mL (≈ 141 µM); MIC [23]: > 128 µg/mL; MIC [24]: > 128 µg/mL; MIC [25]: 64 µg/mL (≈ 141 µM)
CCO/N=C1\CN(c2c(F)cc3c(=O)c(C(=O)O)cn(CCF)c3c2F)CC1/C(N)=N\OCC (stereo not given)	2 (≈ 4.14 µM)	4 (≈ 8.27 µM)	> 128	4 (≈ 8.27 µM)	4 (≈ 8.27 µM)	4 (≈ 8.27 µM)	4 (≈ 8.27 µM)	8 (≈ 16.5 µM)	8 (≈ 16.5 µM)	8 (≈ 16.5 µM)	> 128	> 128	> 128	> 128	128 (≈ 265 µM)	> 128	> 128	> 128	> 128	> 128	MIC [21]: 128 µg/mL (≈ 265 µM); MIC [22]: > 128 µg/mL; MIC [23]: > 128 µg/mL; MIC [24]: > 128 µg/mL; MIC [25]: > 128 µg/mL
CCO/N=C(/N)C1CN(c2c(F)cc3c(=O)c(C(=O)O)cn(CCF)c3c2F)C/C1=N\OC (stereo not given)	0.25 (≈ 0.533 µM)	0.25 (≈ 0.533 µM)	0.25 (≈ 0.533 µM)	0.25 (≈ 0.533 µM)	0.125 (≈ 0.266 µM)	0.25 (≈ 0.533 µM)	0.5 (≈ 1.07 µM)	0.25 (≈ 0.533 µM)	8 (≈ 17 µM)	1 (≈ 2.13 µM)	> 128	> 128	> 128	> 128	> 128	> 128	> 128	> 128	2 (≈ 4.26 µM)	> 128	MIC [21]: > 128 µg/mL; MIC [22]: > 128 µg/mL; MIC [23]: > 128 µg/mL; MIC [24]: > 128 µg/mL; MIC [25]: > 128 µg/mL
CO/N=C1\CN(c2c(F)cc3c(=O)c(C(=O)O)cn(C4CC4)c3c2OC)CC1/C(N)=N\O (stereo not given)	0.25 (≈ 0.559 µM)	0.25 (≈ 0.559 µM)	0.25 (≈ 0.559 µM)	0.5 (≈ 1.12 µM)	0.25 (≈ 0.559 µM)	0.25 (≈ 0.559 µM)	0.25 (≈ 0.559 µM)	0.25 (≈ 0.559 µM)	4 (≈ 8.94 µM)	4 (≈ 8.94 µM)	> 128	> 128	> 128	> 128	> 128	> 128	> 128	> 128	1 (≈ 2.24 µM)	> 128	MIC [21]: 16 µg/mL (≈ 35.8 µM); MIC [22]: 32 µg/mL (≈ 71.5 µM); MIC [23]: > 128 µg/mL; MIC [24]: > 128 µg/mL; MIC [25]: 32 µg/mL (≈ 71.5 µM)
CCO/N=C1\CN(c2c(F)cc3c(=O)c(C(=O)O)cn(CC)c3c2F)CC1/C(N)=N\O (stereo not given)	1 (≈ 2.29 µM)	1 (≈ 2.29 µM)	1 (≈ 2.29 µM)	1 (≈ 2.29 µM)	0.25 (≈ 0.572 µM)	1 (≈ 2.29 µM)	0.125 (≈ 0.286 µM)	0.125 (≈ 0.286 µM)	16 (≈ 36.6 µM)	> 128	> 128	> 128	> 128	> 128	> 128	> 128	16 (≈ 36.6 µM)	> 128	> 128	> 128	MIC [21]: > 128 µg/mL; MIC [22]: > 128 µg/mL; MIC [23]: > 128 µg/mL; MIC [24]: > 128 µg/mL; MIC [25]: > 128 µg/mL
